Experimental data from ChEMBL document CHEMBL1148766, “Design, synthesis, and evaluation of orally active benzimidazoles and benzoxazoles as vascular endothelial growth factor-2 receptor tyrosine kinase inhibitors” (J Med Chem, 2007).

What was measured:
[1] = target: T1, Vascular endothelial growth factor receptor 2 (Homo sapiens, UniProt P35968); test: Inhibition of KDR phosphorylation; assay type: functional
[2] = Clearance in Sprague-Dawley rat at 1 mg/kg, iv; assay type: ADME, organism-based; design: dose 1 mg/kg, route intravenous; settings: in vivo
Outline: (§1)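 Male Sprague-Dawley rats, n = 3, given 1 mg/kg as a DMSO solution into the femoral vein. Serial jugular-vein blood samples were taken into heparinized tubes over 12-24 h. Parameters were derived by noncompartmental analysis.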

[3] = Half life in Sprague-Dawley rat at 1 mg/kg, iv or 10 mg/kg po; assay type: ADME, organism-based; settings: in vivo
Outline: (§2)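 Male Sprague-Dawley rats were dosed either into the femoral vein at 1 mg/kg in DMSO (n = 3) or by oral gavage at 10 mg/kg as an Ora-Plus suspension, pH 2.0-2.2 with methanesulfonic acid (n = 2). Serial jugular-vein blood was taken into heparinized tubes over 12-24 h. Parameters were derived by noncompartmental analysis.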

[4] = Volume of distribution at steady state in Sprague-Dawley rat at 1 mg/kg, iv; assay type: ADME, organism-based; design: dose 1 mg/kg, route intravenous; settings: in vivo, read-out: Vdss; outline: as §1
[5] = Oral bioavailability in Sprague-Dawley rat at 10 mg/kg, po; assay type: ADME, organism-based; settings: in vivo; outline: as §2
[6] = Oral bioavailability in Sprague-Dawley rat at 3 mg/kg, po; assay type: ADME, organism-based; settings: in vivo
Outline: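 Male Sprague-Dawley rats given 3 mg/kg by oral gavage as an Ora-Plus suspension adjusted to pH 2.0-2.2 with methanesulfonic acid. Serial jugular-vein blood was taken into heparinized tubes over 12-24 h. Noncompartmental analysis.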

[7] = target: T1, Vascular endothelial growth factor receptor 2; test: Selectivity for VEGF-stimulated HUVEC cell proliferation over FGF-induced HUVEC cell proliferation; assay type: functional, cell-based
Outline: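 HUVECs seeded at 3000/well in DMEM with 10% FBS, 22 h, then preincubated 2 h with compound serial dilutions. Stimulated with 50 ng/mL VEGF or 20 ng/mL bFGF for 72 h at 37 °C, 5% CO₂. Cells washed, frozen, then quantified with CyQuant dye. IC50s from four-parameter logistic fit; ratio of FGF over VEGF IC50.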

T1 sequence (P35968 whole entry): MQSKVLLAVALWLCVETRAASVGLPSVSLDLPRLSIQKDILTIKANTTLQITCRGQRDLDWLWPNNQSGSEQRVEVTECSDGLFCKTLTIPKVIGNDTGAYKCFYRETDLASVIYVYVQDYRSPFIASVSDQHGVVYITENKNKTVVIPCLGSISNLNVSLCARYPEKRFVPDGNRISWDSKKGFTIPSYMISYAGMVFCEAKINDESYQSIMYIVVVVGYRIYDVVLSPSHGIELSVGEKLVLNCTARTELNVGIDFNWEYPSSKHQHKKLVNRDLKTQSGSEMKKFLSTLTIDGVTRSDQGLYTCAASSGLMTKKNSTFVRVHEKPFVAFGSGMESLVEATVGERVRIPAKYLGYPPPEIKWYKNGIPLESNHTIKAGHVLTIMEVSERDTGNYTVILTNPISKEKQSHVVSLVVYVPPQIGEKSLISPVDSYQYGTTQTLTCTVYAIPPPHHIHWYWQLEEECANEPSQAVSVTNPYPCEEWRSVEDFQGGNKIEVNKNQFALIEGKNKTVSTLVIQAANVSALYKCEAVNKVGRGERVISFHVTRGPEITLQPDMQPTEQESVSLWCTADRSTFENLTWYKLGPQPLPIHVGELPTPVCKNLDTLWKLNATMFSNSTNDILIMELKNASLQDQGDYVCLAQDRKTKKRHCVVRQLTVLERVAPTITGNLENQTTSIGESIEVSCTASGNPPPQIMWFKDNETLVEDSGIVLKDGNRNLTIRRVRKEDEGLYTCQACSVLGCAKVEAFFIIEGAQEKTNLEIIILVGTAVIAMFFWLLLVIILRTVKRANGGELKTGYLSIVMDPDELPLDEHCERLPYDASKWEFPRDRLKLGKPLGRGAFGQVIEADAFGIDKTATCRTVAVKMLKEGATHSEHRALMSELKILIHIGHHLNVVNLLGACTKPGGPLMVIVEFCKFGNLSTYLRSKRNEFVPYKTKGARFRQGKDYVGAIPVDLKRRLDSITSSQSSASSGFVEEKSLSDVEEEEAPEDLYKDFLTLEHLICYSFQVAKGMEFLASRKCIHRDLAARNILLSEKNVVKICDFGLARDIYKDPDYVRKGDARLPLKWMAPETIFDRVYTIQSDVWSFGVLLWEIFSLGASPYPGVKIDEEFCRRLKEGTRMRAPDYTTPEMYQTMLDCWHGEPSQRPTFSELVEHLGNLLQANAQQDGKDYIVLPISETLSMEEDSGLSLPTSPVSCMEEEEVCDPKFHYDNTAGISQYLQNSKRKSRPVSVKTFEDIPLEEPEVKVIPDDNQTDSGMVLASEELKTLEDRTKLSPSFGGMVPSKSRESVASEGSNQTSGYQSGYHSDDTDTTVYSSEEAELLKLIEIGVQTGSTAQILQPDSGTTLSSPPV

| SMILES | Ki [1] | further results |
| --- | --- | --- |
| CNC(=O)c1cc(Oc2ccc3[nH]c(Nc4cc(OCCN5CCCC5)cc(C(F)(F)F)c4)nc3c2)ccn1 | 287 nM | – |
| CN1CCC[C@@H]1COc1cc(Nc2nc3cc(Oc4ccnc5ccccc45)ccc3[nH]2)ccc1C(F)(F)F | 1 nM | clearance [2]: 16.7 mL/min/kg; half-life [3]: 4.8 h; Vd [4]: 5.8 L/kg; bioavailability [5]: 24% |
| COc1cc2nccc(Oc3ccc4oc(Nc5ccc(Cl)c(OC[C@@H]6CCCN6C)c5)nc4c3)c2cc1OC | 0.5 nM | – |
| CN1CCC[C@H]1COc1cc(Nc2nc3cc(Oc4ccnc(C(N)=O)c4)ccc3o2)ccc1Cl | 3 nM | – |
| CNC(=O)c1cc(Oc2ccc3[nH]c(Nc4ccc(C(F)(F)C(F)(F)F)c(OC[C@H]5CCCN5C)c4)nc3c2)ccn1 | 9 nM | – |
| CNC(=O)c1cc(Oc2ccc3c(c2)nc(Nc2ccc(Cl)c(CN4CCN(C)CC4)c2)n3C)ccn1 | 10 nM | – |
| CNC(=O)c1cc(Oc2ccc3[nH]c(Nc4ccc(C(F)(F)F)c(OCCN(C)C)c4)nc3c2)ccn1 | 3 nM | – |
| CN1CCN(Cc2cc(Nc3nc4cc(Oc5ccnc6ccccc56)ccc4[nH]3)ccc2Cl)CC1 | 2 nM | – |
| CN1CCN(Cc2cc(Nc3nc4cc(Oc5ccnc6ccccc56)cc(Cl)c4o3)ccc2Cl)CC1 | 2 nM | – |
| CNc1cc(Oc2ccc3oc(Nc4ccc(Cl)c(CN5CCN(C)CC5)c4)nc3c2)ncn1 | 20 nM | – |
| CNC(=O)c1cc(Oc2ccc3oc(Nc4ccc(Cl)c(CN5CCN(C)CC5)c4)nc3c2)ccn1 | 4 nM | – |
| CNC(=O)c1cc(Oc2ccc3oc(Nc4ccc(Cl)c(OC[C@@H]5CCCN5C)c4)nc3c2)ccn1 | – | bioavailability [6]: 40%; clearance [2]: 56.7 mL/min/kg; half-life [3]: 1.8 h; Vd [4]: 8.4 L/kg |
| CN1CCCC1COc1cc(Nc2nc3cc(Oc4ccnc5[nH]ccc45)ccc3o2)ccc1Cl (single isomer, unassigned) | 1.6 nM | clearance [2]: 20.7 mL/min/kg; half-life [3]: 2.87 h; Vd [4]: 5.02 L/kg; bioavailability [5]: 17% |
| CNC(=O)c1cc(Oc2cc(F)c3oc(Nc4ccc(Cl)c(OC[C@@H]5CCCN5C)c4)nc3c2)ccn1 | 3 nM | – |
| CN1CCN(Cc2cc(Nc3nc4ccc(Oc5ccnc6[nH]ccc56)cc4[nH]3)ccc2Cl)CC1 | 3 nM | – |
| CNC(=O)c1cc(Oc2ccc3oc(Nc4ccc(Cl)cc4)nc3c2)ccn1 | 12 nM | – |
| CCN(CC)CCOc1cc(Nc2nc3cc(Oc4ccnc(C(=O)NC)c4)ccc3o2)ccc1Cl | 5 nM | – |
| CN1CCN(Cc2cc(Nc3nc4cc(Oc5ccnc6[nH]ccc56)ccc4o3)ccc2Cl)CC1 | 2 nM | – |

| SMILES | Ki [1] | further results |
| --- | --- | --- |
| CNC(=O)c1cc(Oc2cc(Cl)c3oc(Nc4ccc(Cl)c(CN5CCN(C)CC5)c4)nc3c2)ccn1 | 10 nM | – |
| CN1CCN(Cc2cc(Nc3nc4cc(Oc5ccnc6ccccc56)ccc4o3)ccc2Cl)CC1 | 3.6 nM | – |
| COc1cc2ncnc(Oc3ccc4oc(Nc5ccc(Cl)c(OC[C@@H]6CCCN6C)c5)nc4c3)c2cc1OC | 0.5 nM | Ratio IC50 [7]: 10; clearance [2]: 14.8 mL/min/kg; half-life [3]: 6.14 h; Vd [4]: 6.88 L/kg; bioavailability [5]: 60% |
| FC(F)(F)c1cc(Nc2nc3ccc(Oc4ccnc5[nH]ccc45)cc3[nH]2)ccc1Cl | 48 nM | – |
| COc1cc2nccc(Oc3ccc4[nH]c(Nc5ccc(Cl)c(CN6CCN(C)CC6)c5)nc4c3)c2cc1OC | 0.2 nM | – |
| CNC(=O)c1cc(Oc2ccc3oc(Nc4ccc(Cl)c(OCC5CCNCC5)c4)nc3c2)ccn1 | 3 nM | – |
| CNC(=O)c1cc(Oc2ccc3oc(Nc4ccc(Cl)c(OCCN(C)C)c4)nc3c2)ccn1 | 4 nM | – |
| CSc1nccc(Oc2ccc3[nH]c(Nc4ccc(Cl)c(CN5CCN(C)CC5)c4)nc3c2)n1 | 128 nM | – |
| CNc1nccc(Oc2ccc3[nH]c(Nc4ccc(Cl)c(CN5CCN(C)CC5)c4)nc3c2)n1 | 40 nM | – |
| COc1cc2ncnc(Oc3ccc4[nH]c(Nc5ccc(Cl)cc5)nc4c3)c2cc1OC | 8 nM | – |
| CN1CCN(Cc2cc(Nc3nc4ccc(Oc5ncnc6[nH]ccc56)cc4[nH]3)ccc2Cl)CC1 | 17 nM | – |
| CNC(=O)c1cc(Oc2ccc3oc(Nc4ccc(Cl)c(CN5CCOCC5)c4)nc3c2)ccn1 | 4 nM | – |
| CNC(=O)c1cc(Oc2ccc3[nH]c(Nc4ccc(Cl)c(CN5CCN(C)CC5)c4)nc3c2)ccn1 | 3.9 nM | – |
| CNc1nccc(Oc2ccc3oc(Nc4ccc(Cl)c(CN5CCN(C)CC5)c4)nc3c2)n1 | 25 nM | – |
| FC(F)(F)c1cc(Nc2nc3cc(Oc4ccncc4)ccc3[nH]2)ccc1Cl | 160 nM | – |
| CNC(=O)c1cc(Oc2ccc3[nH]c(Nc4ccc(C(F)(F)F)c(OC[C@H]5CCCN5C)c4)nc3c2)ccn1 | 2 nM | – |
| COc1cc2nccc(Oc3ccc4oc(Nc5ccc(Cl)c(CN6CCN(C)CC6)c5)nc4c3)c2cc1OC | 0.5 nM | Ratio IC50 [7]: 10; clearance [2]: 27.2 mL/min/kg; half-life [3]: 5.53 h; Vd [4]: 12.1 L/kg; bioavailability [5]: 67% |
